A word on the IC50: it is the concentration that gives 50% inhibition. As usually defined, the Ki is a dissociation constant, usually derived from enzyme kinetics or from competition with a known ligand.

Data on 22 compounds can be found in ChEMBL document CHEMBL1781931, “Anacardic acid derivatives as inhibitors of glyceraldehyde-3-phosphate dehydrogenase from Trypanosoma cruzi” (Bioorg Med Chem, 2008).

Assay [1] addresses T1, Glyceraldehyde-3-phosphate dehydrogenase, glycosomal (Trypanosoma cruzi, UniProt P22513). Put plainly: Inhibition of Trypanosoma cruzi recombinant glycosomal GAPDH expressed in Escherichia coli using GAPDH and D-glyceraldehyde-3-phosphate. Put shortly:
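Recombinant T. cruzi GAPDH (20 nM; E. coli-expressed, purified by hydrophobic then cation-exchange chromatography) assayed at 25 °C in triplicate. Buffer: 100 mM triethanolamine-HCl pH 7.5, 1 mM EDTA, 1 mM 2-mercaptoethanol, 30 mM arsenate, 400 µM NAD+, 300 µM G-3-P. NADH formation read at 340 nm for 8 min. Initial rates give % inhibition; IC50 from ≥5 inhibitor concentrations by nonlinear regression.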

Assay [2] has as its target T1, Glyceraldehyde-3-phosphate dehydrogenase, glycosomal. Put plainly: Non-competitive inhibition of Trypanosoma cruzi recombinant glycosomal GAPDH expressed in Escherichia coli assessed as dissociation constant for binary enzyme-inhibitor complex using NAD+ substrate by Lineweaver-Burk plot method. Put shortly:
(§1)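 Inhibition type and Ki/αKi were determined against each substrate (G-3-P or NAD+), varying that substrate at 3 or 4 inhibitor concentrations. Conditions were otherwise those of the 340 nm NADH assay: 20 nM recombinant GAPDH, pH 7.5 triethanolamine buffer, 25 °C. Double-reciprocal plots were used, with parameters fitted in an enzyme-kinetics module. Means are of ≥3 experiments.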

Assay [3] has the same target. Put plainly: Non-competitive inhibition of Trypanosoma cruzi recombinant glycosomal GAPDH expressed in Escherichia coli assessed as dissociation constant for ternary enzyme-substrate-inhibitor complex using NAD+ substrate by Lineweaver-Burk plot method. Put shortly:
as §1

The target is the same in assay [4]. Put plainly: Non-competitive inhibition of Trypanosoma cruzi recombinant glycosomal GAPDH expressed in Escherichia coli assessed as dissociation constant for binary enzyme-inhibitor complex using D-glyceraldehyde-3-phosphate substrate by Lineweaver-Burk plot method. The procedure, abridged: as §1
For assay [5] the target is unchanged. Put plainly: Non-competitive inhibition of Trypanosoma cruzi recombinant glycosomal GAPDH expressed in Escherichia coli assessed as dissociation constant for ternary enzyme-substrate-inhibitor complex using D-glyceraldehyde-3-phosphate substrate by Lineweaver-Burk plot method. Put shortly: as §1
Assay [6] has as its target Glyceraldehyde-3-phosphate dehydrogenase, glycosomal (Trypanosoma cruzi) (UniProt P22513). Put plainly: Inhibition of Trypanosoma cruzi recombinant glycosomal GAPDH expressed in Escherichia coli using GAPDH and D-glyceraldehyde-3-phosphate in presence of 0.01% Triton X-100. Put shortly: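 Assay as for the standard GAPDH rate measurement: 20 nM recombinant enzyme, triethanolamine-HCl pH 7.5 with EDTA, 2-mercaptoethanol, arsenate, 400 µM NAD+ and 300 µM G-3-P, 25 °C, NADH followed at 340 nm. Triton X-100 was added to 0.01% final, from a freshly made 1% (v/v) stock in triethanolamine buffer, to test for nonspecific inhibition.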

Activity calls are given as the source filed them. The rule behind the calls is not given here.

T1 sequence (P22513 whole entry): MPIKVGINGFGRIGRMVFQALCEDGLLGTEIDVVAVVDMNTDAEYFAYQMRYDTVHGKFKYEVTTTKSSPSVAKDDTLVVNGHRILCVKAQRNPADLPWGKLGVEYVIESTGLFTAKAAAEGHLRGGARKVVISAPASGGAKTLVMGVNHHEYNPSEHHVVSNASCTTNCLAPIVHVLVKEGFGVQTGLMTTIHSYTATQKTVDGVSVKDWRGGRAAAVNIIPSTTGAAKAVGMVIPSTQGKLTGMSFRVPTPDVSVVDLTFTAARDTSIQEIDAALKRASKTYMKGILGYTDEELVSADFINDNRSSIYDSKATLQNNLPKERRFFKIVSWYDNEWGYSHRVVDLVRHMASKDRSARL
Chain of Glyceraldehyde-3-phosphate dehydrogenase, glycosomal (Trypanosoma cruzi) (P22513 whole entry): as above

Consider `CCOC(=O)c1c(O)cccc1CCCCCCCCO`, for which, in assay [1], the IC50 was above 250 µM.
Take `CCOC(=O)c1c(C=CCCCCOC2CCCCO2)cccc1OC` (mixture of isomers): the IC50 in assay [1] is above 300 µM.
The same measure, in the same setting: then `O=C(O)c1c(O)cccc1CCCCCCCCCCO`, with 240 µM.
Regarding `O=C(O)c1c(O)cccc1CCCCCCCCO`, the IC50 in assay [1] was above 250 µM.
Still for that read-out and setting: then `CCCCCCCCCCCCc1cccc(O)c1C(=O)OCC`, with 215 µM; and `CCCCCCCCCc1cccc(OC)c1C(=O)OCC`, with above 250 µM.
As for `CCOC(=O)c1c(CCCCCCOC2CCCCO2)cccc1OC` (configuration not stated), the IC50 in assay [1] is above 250 µM.
Still for that read-out and setting: under `CCOC(=O)c1c(O)cccc1CCCCCCO` stands above 250 µM; under `CCOC(=O)c1c(C=CCCCCCCCCOC2CCCCO2)cccc1OC` (mixture of isomers), above 300 µM.
Same read-out and setting: then `O=C(O)c1c(O)cccc1CCCCCCO`, with above 250 µM; and `CCCCCCCC=Cc1cccc(OC)c1C(=O)OCC` (mixture of isomers), with above 300 µM.
Same read-out and setting: then `CCCCCCCCCCCCc1cccc(OC)c1C(=O)OCC`, with above 250 µM.
As for `CCCCCCCCCCCCc1cccc(O)c1C(=O)O`, the Ki in assay [2] is 5 µM; in assay [3] it was 43 µM; in assay [4] it was 4 µM; in assay [5], 38 µM. For the same compound, the IC50 in assay [1] worked out at 55 µM. The inhibition result in assay [6] was “Active”.
In the case of `CCOC(=O)c1c(CCCCCCCCCCOC2CCCCO2)cccc1OC` (configuration not stated), the IC50 in assay [1] was above 250 µM.
With `C=CC/C=C\C/C=C\CCCCCCCc1cccc(O)c1C(=O)O` [ANACARDIC ACID], the Ki in assay [2] turned out to be 4 µM; in assay [3], 6 µM; in assay [4], 2 µM; in assay [5], 4 µM. The IC50 in assay [1] amounted to 28 µM. In assay [6], the inhibition entry was “Active”.
Consider `CCOC(=O)c1c(C=CCCCCCCOC2CCCCO2)cccc1OC` (mixture of isomers), for which, in assay [1], the IC50 is above 300 µM.
For `CCCCCCCCCc1cccc(O)c1C(=O)O`, the IC50 in assay [1] came out at 200 µM.
The same measure, in the same setting: then `CCOC(=O)c1c(CCCCCCCCOC2CCCCO2)cccc1OC` (configuration not stated), with above 250 µM; and `CCCCCCCCCCC=Cc1cccc(OC)c1C(=O)OCC` (mixture of isomers), with above 300 µM; and `CCOC(=O)c1c(O)cccc1CCCCCCCCCCO`, with above 250 µM.
Turning to `CCCCCCCCCc1cccc(O)c1C(=O)OCC`, in assay [1], the IC50 is above 250 µM.
On the same count and under the same terms, then `O=CCCCCCCCc1cccc(O)c1C(=O)O`, with above 250 µM.
